# Experimental data as given in PMC7825275 (Cancer chemotherapy and pharmacology, 2019).
# Legend:
# [1] = test system: patients with advanced solid tumors; format: in vivo, human; details: with veliparib 100 mg BID and carboplatin AUC 6
# Outline: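 Standard 3+3 escalation with modified Fibonacci steps. Oral veliparib was given every 12 h on days 1–7 of 21-day cycles, with IV carboplatin/paclitaxel on day 3. For the first 46 patients, cycle 1 was chemotherapy alone and DLT was scored in cycle 2; afterwards all three agents were given in cycle 1, which was the DLT cycle. Growth factors were barred in cycles 1–2. MTD was the highest dose with ≤1/6 DLTs.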
# [2] = Paclitaxel plasma pharmacokinetics; format: in vivo, human; details: cycle 1 (veliparib -) vs cycle 2 (veliparib +)
# Outline: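 Patient plasma from heparinized blood drawn pre-dose and at 0.5–24 h after start of IV paclitaxel infusion, in the chemotherapy-alone lead-in cycle and in the veliparib cycle (day 3). Samples were spun at ~1,000 x g for 10 min and plasma held at −70°C or colder. Quantitation was by LC-MS/MS with [13C6]-paclitaxel internal standard. Parameters were derived non-compartmentally and paired cycles compared by 2-sided exact Wilcoxon signed rank.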
# [3] = Ultrafilterable carboplatin; format: in vivo, human
# Outline: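 Ultrafilterable platinum was measured by atomic absorption spectrophotometry in patient plasma. […] Plasma was spun at ~1,000 x g for 10 min and stored at −70°C or colder. Parameters were derived non-compartmentally. AUC targeting bias and precision were taken as mean prediction error and root mean squared prediction error. Cycles were compared by 2-sided exact Wilcoxon signed rank.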
# [4] = test system: patients with advanced solid tumors; assay: Toxicity by grade; format: in vivo, human; details: initial cycle of carboplatin and paclitaxel without veliparib
# Outline: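 Adverse events were tabulated descriptively as maximum grade in three groups: the chemotherapy-only lead-in cycle, the first veliparib-containing cycle, and all cycles. CBC and serum chemistry including liver function tests were drawn weekly during cycles 1–2, then at the start of every cycle. Veliparib was oral, twice daily on days 1–7; carboplatin/paclitaxel were IV every 21 days.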
# [5] = test system: patients; details: days 1-5, with veliparib 10 mg bid; cited from earlier work
compound,measurement,setting,value
CC(=O)O[C@H]1C(=O)[C@@]2(C)[C@H]([C@H](OC(=O)c3ccccc3)[C@]3(O)C[C@H](OC(=O)[C@H](O)[C@@H](NC(=O)c4ccccc4)c4ccccc4)C(C)=C1C3(C)C)[C@]1(OC(C)=O)CO[C@@H]1C[C@@H]2O [paclitaxel],"MTD and RP2D, paclitaxel dose",[1],200 mg/m^2
same,"paclitaxel exposure, effect of the presence of veliparib or veliparib dose",[2],not impacted
N.N.O=C([O-])C1(C(=O)[O-])CCC1.[Pt+2] [carboplatin],"Carboplatin exposure, effect of the presence of veliparib or veliparib dose",[3]; cycle 1 (veliparib -) vs cycle 2 (veliparib +),not impacted
same,ME as % of AUC 6 mg•min/mL,[3]; in the absence of veliparib,31%
same,RMSE as % of AUC 6 mg•min/mL,[3]; in the absence of veliparib,57%
same,ME as % of AUC 6 mg•min/mL,[3]; in the presence of veliparib,22%
same,RMSE as % of AUC 6 mg•min/mL,[3]; in the presence of veliparib,45%
carboplatin and paclitaxel,neutropenia grade 3,[4],20%
same,neutropenia grade 4,[4],24%
same,"neutropenia, % of patients",[4],56%
CC[C@@]1(O)C(=O)OCc2c1cc1n(c2=O)Cc2cc3c(CN(C)C)c(O)ccc3nc2-1 [topotecan],"MTD, topotecan dose",[5],0.6 mg
